Experimental data: ChEMBL document CHEMBL1139834, “Synthesis and structure-activity relationships of new benzodioxinic lactones as potential anticancer drugs” (J Med Chem, 2007)
pIC50: −log10 of the molar value. Active and inactive are the calls of the source. The calls are words filed in the database; no cut-off is given here.

Columns and labels:
[1] = Effect on DNA sequence recognition assessed by DNase I footprinting assay; format: functional
Malme-3M = assay: Antitumor activity against human MALME3M cell line; format: functional
How it was run: (§1)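 Human tumour cell line panel. GI50 is the concentration giving 50% growth inhibition, averaged over at least two determinations. LC50 is the concentration killing 50% of cells in a […] assay.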

A549 = assay: Antitumor activity against human A549 cell line; format: functional; how it was run: as §1
UACC-62 = assay: Antitumor activity against human UACC62 cell line; format: functional
How it was run: (§2)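 Human tumour cell lines from a selected panel. GI50 is the concentration giving 50% growth inhibition, averaged from at least two determinations. LC50 is the concentration killing 50% of cells in a […] assay.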

MDA-MB-435 = assay: Antitumor activity against human MDA-MB-435 cell line; format: functional; how it was run: as §1
SW-620 = assay: Antitumor activity against human SW620 cell line; format: functional; how it was run: as §2
HOP-92 = assay: Antitumor activity against human HOP92 cell line; format: functional; how it was run: as §1
Homo sapiens = species: Homo sapiens; assay: Inhibition of topoisomerase 2 assessed by DNA cleavage complex formation assay
How it was run: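 Cleavage complex formed on pYRG plasmid DNA by human topoisomerase II purified from placenta. Linear DNA product quantified by densitometry relative to ellipticine.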

L1210 [2] = assay: Cytotoxicity against mouse L1210 cell line; format: cell-based; conditions: Mus musculus, L1210
How it was run: (§3)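 Cells grown at 37 °C under 5% CO2 in medium with 2 mM L-glutamine, penicillin, streptomycin and 20% heat-inactivated horse serum. Drug in DMSO (0.5% final) added to exponentially growing cells seeded at 0.8 × 10^5 cells/mL. Coulter counting in quadruplicate at 48 h (L1210) or 96 h (HT-29). IC50 from probit of % growth inhibition versus log dose; four independent runs in triplicate.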

OVCAR-8 = assay: Antitumor activity against human OVCAR8 cell line; format: functional; how it was run: as §1
HCT-116 = assay: Antitumor activity against human HCT116 cell line; format: functional; how it was run: as §1
HL-60 = assay: Antitumor activity against human HL60 cell line; format: functional; how it was run: as §1
U-251 = assay: Antitumor activity against human U251 cell line; format: functional; how it was run: as §2
OVCAR-4 = assay: Antitumor activity against human OVCAR4 cell line; format: functional; how it was run: as §1
RPMI-8226 = assay: Antitumor activity against human RPMI8226 cell line; format: functional; how it was run: as §1
SK-MEL-5 = assay: Antitumor activity against human SKMEL5 cell line; format: functional; how it was run: as §1
PC-3 = assay: Antitumor activity against human PC3 cell line; format: functional; how it was run: as §1
NCI-H226 = assay: Antitumor activity against human NCI-H226 cell line; format: functional; how it was run: as §1
L1210 [3] = assay: Cell cycle arrest in mouse L1210 cell line by accumulation at 8N phase at 5 uM after 24 hrs; format: functional
How it was run: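 L1210 cells in RPMI 1640 with 2 mM L-glutamine, penicillin, streptomycin and 20% heat-inactivated horse serum, 5% CO2, 37 °C, exposed to several drug concentrations. Cells fixed in 70% ethanol, washed, stained 30 min at room temperature with propidium iodide plus RNAse in PBS, then flow cytometry. Read-out is percentage of cells in each cycle phase after 24 h exposure.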

UACC-257 = assay: Antitumor activity against human UACC257 cell line; format: functional; how it was run: as §2
OVCAR-3 = assay: Antitumor activity against human OVCAR-3 cell line; format: functional; how it was run: as §1
TK-10 = assay: Antitumor activity against human TK10 cell line; format: functional; how it was run: as §2
NCI-H460 = assay: Antitumor activity against human NCI-H460 cell line; format: functional; how it was run: as §1
SR = assay: Antitumor activity against human SR cell line; format: functional; how it was run: as §2
OVCAR-5 = assay: Antitumor activity against human OVCAR5 cell line; format: functional; how it was run: as §1
NCI-H522 = assay: Antitumor activity against human NCI-H522 cell line; format: functional; how it was run: as §1
HT-29 [4] = assay: Cytotoxicity against human HT29 cell line; format: cell-based; how it was run: as §3
SN12C = assay: Antitumor activity against human SN12C cell line; format: functional; how it was run: as §1
K562 = assay: Antitumor activity against human K562 cell line; format: functional; how it was run: as §1
NCI-H322M = assay: Antitumor activity against human NCI-H322M cell line; format: functional; how it was run: as §1
HOP-62 = assay: Antitumor activity against human HOP62 cell line; format: functional; how it was run: as §1
786-0 = assay: Antitumor activity against human 7860 cell line; format: functional; how it was run: as §1
DU-145 = assay: Antitumor activity against human DU145 cell line; format: functional; how it was run: as §1
SK-MEL-28 = assay: Antitumor activity against human SKMEL28 cell line; format: functional; how it was run: as §1
ACHN = assay: Antitumor activity against human ACHN cell line; format: functional; how it was run: as §1
NCI/ADR-RES = assay: Antitumor activity against human NCI/ADRRES cell line; format: functional; how it was run: as §1
BT-549 = assay: Antitumor activity against human BT549 cell line; format: functional; how it was run: as §1
T47D = assay: Antitumor activity against human T47D cell line; format: functional; how it was run: as §2
SF-539 = assay: Antitumor activity against human SF539 cell line; format: functional; how it was run: as §1
HCC 2998 = assay: Antitumor activity against human HCC2998 cell line; format: functional; conditions: read-out: LC50 (the source's name); how it was run: as §1
SNB-75 = assay: Antitumor activity against human SNB75 cell line; format: functional; conditions: read-out: LC50 (the source's name); how it was run: as §2
KM12 = assay: Antitumor activity against human KM12 cell line; format: functional; how it was run: as §1
HT-29 [5] = assay: Antitumor activity against human HT29 cell line; format: functional
HCT-15 = assay: Antitumor activity against human HCT15 cell line; format: functional; how it was run: as §1
M14 = assay: Antitumor activity against human M14 cell line; format: functional; how it was run: as §1
MDA-MB-231 = assay: Antitumor activity against human MDA-MB-231 cell line; format: functional; how it was run: as §1
SK-MEL-2 = assay: Antitumor activity against human SKMEL2 cell line; format: functional; how it was run: as §1
Hs-578T = assay: Antitumor activity against human HS578T cell line; format: functional; how it was run: as §1
[6] = read-out: LC50 (the source's name)

Which results are given for `CCCCc1c2c(c(C)c3c1C(=O)OC3)Oc1ccccc1O2`?
Activity [1]: inactive; GI50 (Malme-3M): 0.447 µM; CC50 (Malme-3M; [6]): 100 µM; GI50 (A549): 0.603 µM; CC50 (A549; [6]): 70 µM; GI50 (UACC-62): 0.49 µM; CC50 (UACC-62; [6]): 100 µM; GI50 (MDA-MB-435): 0.158 µM; CC50 (MDA-MB-435; [6]): 40 µM; GI50 (SW-620): 0.525 µM; CC50 (SW-620; [6]): 100 µM; GI50 (HOP-92): 5.75 µM; CC50 (HOP-92; [6]): 100 µM; Activity (Homo sapiens): inactive; pIC50 (L1210 [2]): 5.62; GI50 (OVCAR-8): 3.55 µM; CC50 (OVCAR-8; [6]): 100 µM; GI50 (HCT-116): 0.38 µM; CC50 (HCT-116; [6]): 50 µM; GI50 (HL-60): 0.245 µM; CC50 (HL-60; [6]): 100 µM; GI50 (U-251): 0.525 µM; CC50 (U-251; [6]): 40 µM; GI50 (OVCAR-4): 1.95 µM; CC50 (OVCAR-4; [6]): 100 µM; GI50 (RPMI-8226): 0.759 µM; CC50 (RPMI-8226; [6]): 100 µM; GI50 (SK-MEL-5): 0.427 µM; CC50 (SK-MEL-5; [6]): 100 µM; GI50 (PC-3): 0.437 µM; CC50 (PC-3; [6]): 100 µM; GI50 (NCI-H226): 1.86 µM; CC50 (NCI-H226; [6]): 100 µM; Activity (L1210 [3]): 67%; GI50 (UACC-257): 0.302 µM; CC50 (UACC-257; [6]): 100 µM; GI50 (OVCAR-3): 0.525 µM; CC50 (OVCAR-3; [6]): 100 µM; GI50 (TK-10): 1.51 µM; CC50 (TK-10; [6]): 100 µM; GI50 (NCI-H460): 0.372 µM; CC50 (NCI-H460; [6]): 100 µM; GI50 (SR): 0.132 µM; CC50 (SR; [6]): 100 µM; GI50 (OVCAR-5): 7.59 µM; CC50 (OVCAR-5; [6]): 100 µM; GI50 (NCI-H522): 0.234 µM; CC50 (NCI-H522; [6]): 100 µM; pIC50 (HT-29 [4]): 6.24; GI50 (SN12C): 1.26 µM; CC50 (SN12C; [6]): 100 µM; GI50 (K562): 0.38 µM; CC50 (K562; [6]): 100 µM; GI50 (NCI-H322M): 0.933 µM; CC50 (NCI-H322M; [6]): 100 µM; GI50 (HOP-62): 1.45 µM; CC50 (HOP-62; [6]): 100 µM; GI50 (786-0): 0.562 µM; CC50 (786-0; [6]): 50 µM; GI50 (DU-145): 1.82 µM; CC50 (DU-145; [6]): 100 µM; GI50 (SK-MEL-28): 39.8 µM; CC50 (SK-MEL-28; [6]): 100 µM; GI50 (ACHN): 3.72 µM; CC50 (ACHN; [6]): 100 µM; GI50 (NCI/ADR-RES): 0.437 µM; CC50 (NCI/ADR-RES; [6]): 100 µM; GI50 (BT-549): 21.4 µM; CC50 (BT-549; [6]): 100 µM; GI50 (T47D): 6.46 µM; CC50 (T47D; [6]): 100 µM; GI50 (SF-539): 0.339 µM; CC50 (SF-539; [6]): 10 µM; CC50 (HCC 2998): 40 µM; CC50 (SNB-75): 90 µM; GI50 (KM12): 0.49 µM; CC50 (KM12; [6]): 100 µM; GI50 (HT-29 [5]): 0.331 µM; CC50 (HT-29 [5]; [6]): 100 µM; GI50 (HCT-15): 0.589 µM; CC50 (HCT-15; [6]): 100 µM; GI50 (M14): 0.603 µM; CC50 (M14; [6]): 100 µM; GI50 (MDA-MB-231): 2.34 µM; CC50 (MDA-MB-231; [6]): 100 µM; GI50 (SK-MEL-2): 0.363 µM; CC50 (SK-MEL-2; [6]): 100 µM; GI50 (Hs-578T): 0.363 µM; CC50 (Hs-578T; [6]): 100 µM
